Results published in ChEMBL document CHEMBL4138109, “Synthesis and structure-activity relationships of novel fused ring analogues of Q203 as antitubercular agents” (Eur J Med Chem, 2017).
Values after ≈ are worked out from the molar mass of the structure shown.

Tests used:
[1] = test system: Mycobacterium tuberculosis; assay: Antimycobacterial activity against GFP expressing Mycobacterium tuberculosis H37Rv assessed as reduction in bacterial replication in culture broth medium; type: functional
Outline: (§1)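 H37Rv expressing GFP, grown either in liquid broth (extracellular) or inside macrophages (intracellular). The value is MIC80, the lowest concentration that inhibits growth by 80%, averaged from two independent measurements.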

[2] = test system: Mycobacterium tuberculosis; assay: Antimycobacterial activity against GFP expressing Mycobacterium tuberculosis H37Rv infected in mouse RAW264.7 cells assessed as reduction in bacterial replication after 5 days by confocal microscopic method; type: functional; details: 120 h; outline: as §1
[3] = Half life in human liver microsomes; type: ADME, microsome
[4] = Half life in rat liver microsomes; type: ADME, microsome
[5] = Half life in mouse at 2 mg/kg, iv; type: ADME, organism-based; details: in vivo
Outline: (§2)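 Mice received a single intravenous dose of 2 mg/kg or an oral dose of 10 mg/kg. Drug concentrations were measured in plasma, with sampling that extended to 24 h, and the pharmacokinetic parameters were derived from the plasma concentration–time profiles.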

[6] = Clearance in mouse at 2 mg/kg, iv; type: ADME, organism-based; details: in vivo; outline: as §2
[7] = Volume of distribution at steady state in mouse at 2 mg/kg, iv; type: ADME, organism-based; details: in vivo, read-out: Vdss; outline: as §2
[8] = Cmax in mouse at 10 mg/kg, po; type: ADME, organism-based; design: dose 10 mg/kg, route oral; details: in vivo; outline: as §2
[9] = Half life in mouse at 10 mg/kg, po; type: ADME, organism-based; details: in vivo; outline: as §2
[10] = Tmax in mouse at 10 mg/kg, po; type: ADME, organism-based; details: in vivo; outline: as §2
[11] = AUC (0 to infinity) in mouse at 10 mg/kg, po; type: ADME, organism-based; design: dose 10 mg/kg, route oral, time infinity; details: in vivo; outline: as §2
[12] = Oral bioavailability in mouse at 10 mg/kg; type: ADME, organism-based; details: in vivo; outline: as §2

Row | SMILES | MIC80 [1] | MIC80 [2] | half-life [3] | half-life [4] | half-life [5] | clearance [6] | Vd [7] | Cmax [8] | half-life [9] | Tmax [10] | AUC(0-inf) [11] | bioavailability [12]
1 | CCc1nc2ccc(Cl)cn2c1C(=O)NCc1ccc2oc(-c3ccc(F)cc3)nc2c1 | 0.009 µM (≈ 0.00404 µg/mL) | 0.003 µM (≈ 0.00135 µg/mL) | 25.6 min | 54.3 min |  |  |  |  |  |  |  | 
2 | CCc1nc2cc(Cl)ccn2c1C(=O)NCc1ccc2ccccc2c1 | 0.12 µM (≈ 0.0437 µg/mL) | 1 µM (≈ 0.364 µg/mL) | 23.7 min | 6.3 min |  |  |  |  |  |  |  | 
3 | CCc1nc2cc(Cl)ccn2c1C(=O)NCc1ccc2oc(C3CCCCC3)nc2c1 | 0.082 µM (≈ 0.0358 µg/mL) | 0.082 µM (≈ 0.0358 µg/mL) | 10.2 min | 9.5 min |  |  |  |  |  |  |  | 
4 | CCc1nc2ccc(Cl)cn2c1C(=O)NCc1ccc2oc(-c3ccc(OC(F)(F)F)cc3)nc2c1 | 0.027 µM (≈ 0.0139 µg/mL) | 0.009 µM (≈ 0.00463 µg/mL) | > 120 min | > 120 min |  |  |  |  |  |  |  | 
5 | CCc1nc2cc(Cl)ccn2c1C(=O)NCc1ccc2oc(CN3CCOCC3)nc2c1 | 13.7 µM (≈ 6.22 µg/mL) | 6.67 µM (≈ 3.03 µg/mL) | 23.2 min | 18.9 min |  |  |  |  |  |  |  | 
6 | CCc1nc2ccc(Cl)cn2c1C(=O)NCc1ccc2oc(C)nc2c1 | 0.2 µM (≈ 0.0738 µg/mL) | 0.082 µM (≈ 0.0302 µg/mL) | 32.2 min | 5.8 min |  |  |  |  |  |  |  | 
7 | CCc1nc2cc(Cl)ccn2c1C(=O)NCc1ccc2oc(-c3ccc(F)cc3)nc2c1 | 0.082 µM (≈ 0.0368 µg/mL) | 0.74 µM (≈ 0.332 µg/mL) | 103 min | > 120 min |  |  |  |  |  |  |  | 
8 | CCc1nc2ccc(Cl)cn2c1C(=O)NCc1ccc2c(c1)OCO2 | 0.082 µM (≈ 0.0293 µg/mL) | 0.009 µM (≈ 0.00322 µg/mL) | 7.4 min | 2.1 min |  |  |  |  |  |  |  | 
9 | CCc1nc2ccc(Cl)cn2c1C(=O)NCc1ccc2ccccc2c1 | 0.031 µM (≈ 0.0113 µg/mL) | 0.062 µM (≈ 0.0226 µg/mL) | 6.9 min | 3.1 min |  |  |  |  |  |  |  | 
10 | CCc1nc2cc(Cl)ccn2c1C(=O)NCc1ccc2oc(-c3ccc(OC(F)(F)F)cc3)nc2c1 | 0.009 µM (≈ 0.00463 µg/mL) | < 0.001 µM | > 120 min | > 120 min | 1080 min | 0.036 L/h/kg | 1.2 L/kg | 5.56 µg/mL | 36.3 h | 60 min | 116 µg·h/mL | 40.1%
11 | CCc1nc2ccc(Cl)cn2c1C(=O)NCc1ccc2oc(C3CCCCC3)nc2c1 | 0.082 µM (≈ 0.0358 µg/mL) | 0.082 µM (≈ 0.0358 µg/mL) | 17 min | 5.2 min |  |  |  |  |  |  |  | 
12 | CCc1nc2ccc(Cl)cn2c1C(=O)NCc1ccc2oc(CN3CCOCC3)nc2c1 | 2.67 µM (≈ 1.21 µg/mL) | 2.22 µM (≈ 1.01 µg/mL) | 17 min | 14.1 min |  |  |  |  |  |  |  | 
13 | CCc1nc2cc(Cl)ccn2c1C(=O)NCc1ccc2oc(C)nc2c1 | 1.53 µM (≈ 0.564 µg/mL) | 0.74 µM (≈ 0.273 µg/mL) | > 120 min | 10.3 min |  |  |  |  |  |  |  | 
14 | NNC(=O)c1ccncc1 [ISONIAZID] | 0.49 µM (≈ 0.0672 µg/mL) | 0.2 µM (≈ 0.0274 µg/mL) |  |  |  |  |  |  |  |  |  | 
15 | CCc1nc2ccc(Cl)cn2c1C(=O)NCc1ccc(N2CCC(c3ccc(OC(F)(F)F)cc3)CC2)cc1 [TELACEBEC] | 0.004 µM (≈ 0.00223 µg/mL) | 0.001 µM (≈ 0.000557 µg/mL) |  |  |  |  |  |  |  |  |  | 
